High-throughput results: PubChem, Broad Institute
Hits are enriched below; roughly 1.5% of the tested compounds scored in any of these assays.
S100A4 inh HTS: inhibitors of S100A4-myosin IIA peptide binding, primary screen, biochemical, fluorescence polarization, TAMRA-MyoIIA peptide; Protein S100-A4 (Homo sapiens), P26447; inhibition, % at 10.7 µM; actives 0.14% (n = 360,000);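 active = mean inhibition of at least 70% across replicates, with every replicate also reaching that level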
Target sequence (P26447 whole entry, looked up): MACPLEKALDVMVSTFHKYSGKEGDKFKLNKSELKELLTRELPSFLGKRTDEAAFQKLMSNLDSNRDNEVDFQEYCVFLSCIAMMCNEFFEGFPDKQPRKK
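Test system: S100A4 monomer protein; Medium: HEPES pH 7.2 with CaCl2, KCl, NaCl, DTT, Triton; Probe or stimulus: TAMRA-labelled myosin IIA heavy-chain peptide probe, 5 nM; Doses: one dose per compound; Times: polarization read 5 min after assay mix addition, stable 5–60 min; Benchmarks: neutral control DMSO, positive control TFP.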
ERAP1 HTS inh: human ERAP1 aminopeptidase inhibitors, primary screen, biochemical, single point, plate reader | Endoplasmic reticulum aminopeptidase 1 (Homo sapiens), Q9NZ08 | recombinant ERAP1, Leu-AMC fluorescence, 60 min | inhibition, % at 10.7 µM | actives 0.15% (n = 340,000) | AID 652197, 2013;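 active = mean replicate inhibition of at least 30%, or all replicates individually reaching that 30% level; inactive = mean below 30% and not every replicate reaching it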;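 also: 0% = neutral control wells and 100% = L-leucinethiol positive control wells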
RAD52 anneal inh: RAD52 DNA annealing inhibitors, primary screen, biochemical, FRET, single point, set 2; DNA repair protein RAD52 homolog (Homo sapiens), P43351; recombinant RAD52 DNA annealing, FRET fluorescence; inhibition, % at 18.7 µM; actives 0.46% (n = 360,000);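 active = every replicate showing at least 50% inhibition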
Target sequence (P43351 whole entry, looked up): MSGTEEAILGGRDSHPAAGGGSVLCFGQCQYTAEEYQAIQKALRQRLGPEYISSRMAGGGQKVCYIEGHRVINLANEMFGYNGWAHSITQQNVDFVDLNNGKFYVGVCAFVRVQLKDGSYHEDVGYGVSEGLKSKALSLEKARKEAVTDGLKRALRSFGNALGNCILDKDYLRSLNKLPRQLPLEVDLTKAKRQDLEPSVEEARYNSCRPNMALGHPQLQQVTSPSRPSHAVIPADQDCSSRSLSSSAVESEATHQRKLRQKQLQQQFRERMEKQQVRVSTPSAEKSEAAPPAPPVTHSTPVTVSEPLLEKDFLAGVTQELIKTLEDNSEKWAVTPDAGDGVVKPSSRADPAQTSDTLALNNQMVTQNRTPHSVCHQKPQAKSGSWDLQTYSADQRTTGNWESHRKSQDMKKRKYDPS
GSIS activator: GLuc luminescence reporter in INS-1E cells, primary screen for activators of glucose-dependent secretion of insulin; INS-1E GLuc reporter insulin secretion, 2-3 h; activation, % at 16.6 µM; actives 0.61% (n = 370,000);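 active = lowest replicate activation of at least 40%, so every replicate reaches that level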;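 also: 0% = median of neutral control wells and 100% = median of IBMX positive control wells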
MLL AF4-AF9 inh: inhibitors of AF4 peptide binding to AF9, primary screen, biochemical, AlphaScreen, biotin-AF4 peptide, FLAG-AF9, single point | Protein AF-9 (Homo sapiens), P42568 | inhibition, % at 10 µM | actives 0.47% (n = 350,000) | AID 651704, 2012;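 active = every replicate reaching a set inhibition limit, whatever the replicate mean, cut at about 25% in these data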;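 also: 0% = plate neutral control median and 100% = total signal loss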
An asterisk follows results filed as active; ? = inconclusive; . = no result shown; ! = not active in a repeat.

SMILES	S100A4 inh HTS	ERAP1 HTS inh	RAD52 anneal inh	GSIS activator	MLL AF4-AF9 inh
O=C(Nc1ccccc1)N1CCCCN2[C@H](CO)[C@@H](c3ccc(C#Cc4ccccn4)cc3)[C@@H]2C1	.	.	.	-7	.
CCCN(C)C[C@@H]1Oc2ncc(C#Cc3cccc(OC)c3)cc2C(=O)N([C@H](C)CO)C[C@@H]1C	-8	0	53*	6	3
COc1ccc(-c2nc(N)ncc2-c2ccc(OC)c(OC)c2)c(O)c1	-3	0	0	49*	6
CN(C)c1ccc(C(CNC(=O)COc2ccc(Cl)cc2)N2CCCC2)cc1 (stereo not given)	2	3	-63	-1	26*
CCN1CCN(c2cc(C)c3cc(NC(=O)c4cccc(OC)c4)ccc3n2)CC1	-5	-2	34	.	5
COCC#Cc1ccc(CC[C@H]2O[C@H]3CC[C@H](CO)O[C@H]3C[C@H]2NC(=O)Nc2c(C)noc2C)cc1	-2	-2	13	.	-2
Cc1noc(C)c1S(=O)(=O)Nc1ccc2c(c1)C(=O)N([C@H](C)CO)C[C@H](C)[C@@H](CN(C)S(=O)(=O)c1cccs1)OCCCC[C@H](C)O2	.	.	.	-4	.
CN(C)C(=O)c1cccc(-c2ccccc2[C@H]2[C@@H](C#N)N(C(=O)C3CCC3)[C@@H]2CO)c1	-21	1	-7	6	1
O=C(Nc1ccccc1)N1CCCCN2[C@H](CO)[C@H](c3ccc(-c4ccccc4F)cc3)[C@@H]2C1	-3	-1	-5	-12	-1
O=S(=O)(c1ccc(F)cc1)N1C[C@@H]2N[C@H](C1)C2c1ccc(-c2ccc(F)cc2)cc1 (stereo not given in full)	11	-3	87*!	47	-5
CC(=O)N1[C@@H]2Cn3c(cccc3=O)[C@H]1[C@@H](C(=O)NCC1CCCCC1)[C@@H]2CO	35	-1	59*	0	1
CCCNC(=O)N1CC2(CCN(Cc3ccc(F)cc3)CC2)c2c([nH]c3cc(OC)ccc23)[C@H]1CO	.	.	.	-10	.
COc1ccc2c3c([nH]c2c1)[C@@H](CO)N(Cc1ccncc1)CC31CN(S(C)(=O)=O)C1	.	.	.	19	.
O=C(C[C@@H]1CC[C@H]2[C@@H](COC[C@H](O)CN2S(=O)(=O)c2ccccc2)O1)NCc1ccc(-c2ccccc2)cc1	-22	1	80*	-3	14
C[C@H]1COCn2nncc2CC[C@H](Cc2ccccc2)C(=O)N1	.	.	.	8	.
O=C(NCc1ccccc1)[C@H]1[C@H](CO)[C@H]2Cn3c(cccc3=O)[C@@H]1N2CC1CCCC1	-8	-1	14	9	-2
COc1ccc2c3c(n(C)c2c1)[C@@H](CO)N(C(=O)Nc1ccc(F)cc1)CC31CCN(C(=O)CC2CC2)CC1	.	.	.	-24	.
C[C@H](CO)N1C[C@H](C)[C@H](CN(C)C(=O)CCCN(C)C)OCCCC[C@H](C)Oc2ccc(NC(=O)Nc3ccc(F)cc3)cc2C1=O	17	11	24	11	5
COc1ccc(/C=N\NC(=O)c2cc(O)c(O)c(O)c2)cc1COc1ccc(C(=O)OCC(C)C)cc1	-1	-1	-14	1	54*
CCOc1cc(C2C3=C(CC(C)(C)CC3=O)N(CCCOC)C3=C2C(=O)CC(C)(C)C3)ccc1OC	-3	-3	-18	8	29*
CC(C)c1cn(CC[C@H]2CC[C@@H](NS(=O)(=O)c3ccc(Cl)cc3)[C@@H](CO)O2)nn1	-4	3	-21	3	-1
O=C(CNC(=O)c1ccco1)N/N=C/c1ccc(C(=O)O)cc1	0	-8	-12	48*	1
N#CC(C(=O)c1ccco1)c1ccccn1 (stereo not given)	.	.	.	43*	.
C=C1C(=O)O[C@H]2[C@@H]1CC/C(CO)=C\CC[C@@]1(C)O[C@@H]21	6	-1	-1	.	-3
COc1ccc(C(CNC(=O)COc2cc(C)ccc2Cl)N2CCCCC2)cc1 (stereo not given)	1	3	8	5	1
SMILES	S100A4 inh HTS	ERAP1 HTS inh	RAD52 anneal inh	GSIS activator	MLL AF4-AF9 inh
O=C1c2[nH]nc(-c3ccccc3)c2C(c2ccccc2)N1c1ccccc1 (stereo not given)	-2	-1	-6	49*	0
CC(=O)N1[C@H](CO)[C@H](c2ccc(-c3cccnc3)cc2)[C@@H]1CNC(=O)C1CC1	.	.	.	3	.
CC1CCN(Cc2cc(=O)oc3cc4c(cc23)CCCC4)CC1	2	3	-9	-4	-4
COc1ccc(NC(=O)N2CC3(C2)CN(C(=O)c2cccnc2)[C@H](CO)c2[nH]c4cc(OC)ccc4c23)cc1	-11	3	5	7	0
COc1cc(CNCCO)cc(Cl)c1OCc1ccc(Cl)cc1Cl	-3	2	43	42*	14
CCCCc1c(-c2ccccc2OC)ncn1C(C)c1ccccc1 (stereo not given)	3	6	-20	92*	12
Cc1cccn2cc(CCNS(=O)(=O)c3cccs3)nc12	0	2	-15	42*	6
Cc1cccc(-n2c(SCC(=O)NCc3ccc4c(c3)OCO4)nc3ccccc3c2=O)c1	1	2	-10	17	?
COCC[N+]1(C)CCCCC1	10	89*	-9	-7	-1
Cc1ccc(SC(C)C(=O)NCc2ccncc2)cc1 (stereo not given)	-4	82*	-5	-4	-1
C[C@@H]1CCCCO[C@H](CN(C)Cc2ccc(C(=O)O)cc2)[C@H](C)CN([C@H](C)CO)C(=O)c2cc(NC(=O)c3ccncc3)ccc2O1	1	2	103*	11	-3
CO[C@@H]1CN(C)C(=O)c2cc(NC(C)=O)ccc2OC[C@H](C)N(C(=O)c2ccccn2)C[C@@H]1C	6	3	-6	3	-8
CC(=O)c1ccc(NC(=O)C2(c3ccccc3)CC2(Cl)Cl)cc1 (stereo not given)	0	-3	-9	3	33*
CCN1[C@@H]2c3ccc(C4=CCCC4)c(=O)n3C[C@H]1[C@H](CO)[C@H]2C(=O)NCc1ccccn1	22	2	-53	21	-2
C[C@@H]1CN([C@H](C)CO)C(=O)c2cc(N(C)C)ccc2O[C@@H](C)CCCCO[C@@H]1CN(C)Cc1ccc(C(=O)Nc2ccccc2N)cc1	.	.	.	20	.
OC(COCCC12CC3CC(CC(C3)C1)C2)CN1CCCC1 (stereo not given)	2	17	-8	25	1
CC(C)C1CC2=C(C(=O)OC(C)(C)O2)C(c2ccc(Cl)cc2)O1 (stereo not given)	2	-2	-3	.	0
COc1ccc(-c2ccc3c(N)c(C(=O)NC(C)C)sc3n2)cc1OC	2	1	3	.	-13
CCOc1nc(NC(=O)NS(=O)(=O)c2cccc(Cl)c2)nc(-c2ccccc2)n1	-1	4	-3	71*	2
CC/C(=C(\c1ccccc1)c1ccc(OCCN(C)C)cc1)c1ccccc1	4	0	18	.	30*!
